Experiment [1] has as its target T1, 5-hydroxytryptamine receptor 1A (Homo sapiens, UniProt P08908).
T1 sequence (P08908 whole entry): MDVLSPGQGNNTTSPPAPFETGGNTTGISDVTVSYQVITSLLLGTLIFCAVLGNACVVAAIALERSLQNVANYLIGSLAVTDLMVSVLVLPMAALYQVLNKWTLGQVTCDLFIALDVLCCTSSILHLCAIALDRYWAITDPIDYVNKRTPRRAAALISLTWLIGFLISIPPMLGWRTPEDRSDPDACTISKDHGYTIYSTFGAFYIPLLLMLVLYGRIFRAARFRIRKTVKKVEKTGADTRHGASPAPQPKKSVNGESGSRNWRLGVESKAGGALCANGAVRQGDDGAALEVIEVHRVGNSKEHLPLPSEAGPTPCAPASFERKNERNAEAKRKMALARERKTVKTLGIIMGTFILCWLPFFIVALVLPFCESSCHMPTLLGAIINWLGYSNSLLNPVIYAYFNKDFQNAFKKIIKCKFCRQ
Nature of the experiment: Displacement of [3H]LSD from human 5-HT1A receptor expressed in HEK cell membranes after 1.5 hrs by microbeta scintillation counting method. Summed up:
(§1)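 Radioligand binding performed by the NIMH Psychoactive Drug Screening Program. Crude membranes from cells expressing recombinant receptor, with [3H]LSD, in 50 mM Tris-HCl, 10 mM MgCl2, 1 mM EDTA, pH 7.4. Eleven test concentrations. Incubated 1.5 h at room temperature, protected from light. Filtered onto PEI-soaked GF/B filters, then scintillation counting. IC50 converted to Ki; at least three experiments in triplicate.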

Experiment [2] has as its target 5-hydroxytryptamine receptor 1B (Homo sapiens, UniProt P28222). The experiment can be described thus: Displacement of [3H]LSD from human 5-HT1B receptor expressed in HEK cell membranes after 1.5 hrs by microbeta scintillation counting method. Summed up: as §1
In experiment [3] the target is 5-hydroxytryptamine receptor 1D (Homo sapiens, UniProt P28221). The experiment can be described thus: Displacement of [3H]LSD from human 5-HT1D receptor expressed in HEK cell membranes after 1.5 hrs by microbeta scintillation counting method. In short, it runs like this: as §1
On the technique in general: Displacement assays read how much labelled ligand stays bound in the presence of the test substance.

For experiment [4], the target named is 5-hydroxytryptamine receptor 1E (Homo sapiens, UniProt P28566). The experiment can be described thus: Displacement of [3H]LSD from human 5-HT1E receptor expressed in HEK cell membranes after 1.5 hrs by microbeta scintillation counting method. In short, it runs like this:
as §1

The target in experiment [5] is 5-hydroxytryptamine receptor 2A (Homo sapiens, UniProt P28223). Nature of the experiment: Displacement of [3H]LSD from human 5-HT2A receptor expressed in HEK cell membranes after 1.5 hrs by microbeta scintillation counting method. In short, it runs like this:
as §1

In experiment [6] the target is 5-hydroxytryptamine receptor 2B (Homo sapiens, UniProt P41595). Nature of the experiment: Displacement of [3H]LSD from human 5-HT2B receptor expressed in HEK cell membranes after 1.5 hrs by microbeta scintillation counting method.
Experiment [7] deals with T2, 5-hydroxytryptamine receptor 2C (Homo sapiens, UniProt P28335).
T2 sequence (P28335 whole entry): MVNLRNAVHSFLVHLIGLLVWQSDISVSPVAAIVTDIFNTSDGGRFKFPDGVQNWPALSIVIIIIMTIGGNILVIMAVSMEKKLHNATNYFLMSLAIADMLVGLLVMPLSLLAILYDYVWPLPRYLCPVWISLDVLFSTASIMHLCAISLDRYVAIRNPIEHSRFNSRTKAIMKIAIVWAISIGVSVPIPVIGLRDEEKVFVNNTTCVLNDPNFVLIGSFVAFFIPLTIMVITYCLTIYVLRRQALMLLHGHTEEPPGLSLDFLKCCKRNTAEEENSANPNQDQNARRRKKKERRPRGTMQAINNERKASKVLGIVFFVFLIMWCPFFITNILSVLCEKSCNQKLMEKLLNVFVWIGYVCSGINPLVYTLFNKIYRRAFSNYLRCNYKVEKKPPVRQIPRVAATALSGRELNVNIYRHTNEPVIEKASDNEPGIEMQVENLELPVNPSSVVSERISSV
The experiment can be described thus: Displacement of [3H]LSD from human 5-HT2C receptor expressed in HEK cell membranes after 1.5 hrs by microbeta scintillation counting method. Summed up:
as §1

Experiment [8] addresses T3, 5-hydroxytryptamine receptor 3A (Homo sapiens, UniProt P46098).
T3 sequence (P46098 whole entry): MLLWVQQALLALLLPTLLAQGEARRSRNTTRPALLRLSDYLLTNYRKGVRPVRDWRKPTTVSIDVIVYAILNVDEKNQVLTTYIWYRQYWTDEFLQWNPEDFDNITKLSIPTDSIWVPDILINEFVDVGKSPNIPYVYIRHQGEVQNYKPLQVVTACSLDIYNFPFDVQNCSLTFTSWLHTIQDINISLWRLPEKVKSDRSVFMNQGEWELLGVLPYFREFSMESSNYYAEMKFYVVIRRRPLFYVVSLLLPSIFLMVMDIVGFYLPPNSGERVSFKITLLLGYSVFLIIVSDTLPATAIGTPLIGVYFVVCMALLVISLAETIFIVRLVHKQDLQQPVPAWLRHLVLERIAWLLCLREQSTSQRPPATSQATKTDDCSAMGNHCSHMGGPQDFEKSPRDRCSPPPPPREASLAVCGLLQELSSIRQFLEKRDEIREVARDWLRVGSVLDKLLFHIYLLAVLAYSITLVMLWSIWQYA
The experiment can be described thus: Displacement of [3H]LSD from human 5-HT3 receptor expressed in HEK cell membranes after 1.5 hrs by microbeta scintillation counting method. In short, it runs like this: as §1

Experiment [9] concerns the target 5-hydroxytryptamine receptor 5A (Homo sapiens, UniProt P47898). Nature of the experiment: Displacement of [3H]LSD from human 5-HT5A receptor expressed in HEK cell membranes after 1.5 hrs by microbeta scintillation counting method. In short, it runs like this: as §1
The species named for experiment [10] is Homo sapiens. The experiment can be described thus: Selectivity index, ratio of Ki for human 5-HT6 receptor to Ki for human 5-HT7 receptor. Summed up: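 Selectivity index taken as Ki at the other 5-HT receptor subtype divided by Ki at 5-HT7R, each from [3H]LSD membrane binding run by the NIMH PDSP. Ki values are means of at least three experiments in triplicate.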

Experiment [11] has as its target T4, 5-hydroxytryptamine receptor 7 (Homo sapiens, UniProt P34969). Nature of the experiment: Inverse agonist activity at human 5-HT7 receptor expressed in HEK293 cells assessed as decrease in Gs protein-mediated cAMP accumulation by luminescence-based assay. In kind it is functional, cell-based. In short, it runs like this: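 HEK293 cells transiently transfected by calcium phosphate with human 5-HT7R and GloSensor-22F cAMP biosensor. After 5-6 h recovery, loaded with GloSensor reagent in HBSS/20 mM HEPES, pH 7.4. Test compounds at 0.01 nM-100 μM final; antagonist mode uses 5-HT stimulation. Luminescence read. Data normalised to 5-HT or SB269970 (100%) and vehicle (0%). Three experiments, at least triplicate.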
(In general: cAMP levels reflect the balance of adenylyl cyclase and phosphodiesterase activity.)

For experiment [12], the target named is T4, 5-hydroxytryptamine receptor 7. The experiment can be described thus: Agonist activity at tTA containing TCS cleavage site-fused 5-HT7 receptor (unknown origin) expressed in tTA-dependent luciferase reporter/TEV-fused beta-arrestin2 expressing HTLA cells assessed as induction of beta-arrestin2 recruitment after 22 hrs by Tango assay relative to 5-HT. In kind it is functional, cell-based. In short, it runs like this:
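HTLA cells (HEK293 stably expressing tTA-dependent luciferase reporter and β-arrestin2-TEV) transiently transfected with 5-HT7R-TCS-tTA. Plated in 1% dialysed FBS medium for 6 h, then given test compounds at 0.01 nM-100 μM final, about 22 h. Antagonist mode adds 1 μM 5-HT. BrightGlo luminescence read. Normalised to 5-HT (100%) and vehicle (0%). Three experiments, at least triplicate.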
In general terms: In a reporter assay the amount or activity of a reporter protein is the signal.

The source made the active and inactive calls. No cut-off for these calls is given here. Bounds are passed on as bounds.

5-hydroxytryptamine receptor 2B, sequence (P41595 whole entry): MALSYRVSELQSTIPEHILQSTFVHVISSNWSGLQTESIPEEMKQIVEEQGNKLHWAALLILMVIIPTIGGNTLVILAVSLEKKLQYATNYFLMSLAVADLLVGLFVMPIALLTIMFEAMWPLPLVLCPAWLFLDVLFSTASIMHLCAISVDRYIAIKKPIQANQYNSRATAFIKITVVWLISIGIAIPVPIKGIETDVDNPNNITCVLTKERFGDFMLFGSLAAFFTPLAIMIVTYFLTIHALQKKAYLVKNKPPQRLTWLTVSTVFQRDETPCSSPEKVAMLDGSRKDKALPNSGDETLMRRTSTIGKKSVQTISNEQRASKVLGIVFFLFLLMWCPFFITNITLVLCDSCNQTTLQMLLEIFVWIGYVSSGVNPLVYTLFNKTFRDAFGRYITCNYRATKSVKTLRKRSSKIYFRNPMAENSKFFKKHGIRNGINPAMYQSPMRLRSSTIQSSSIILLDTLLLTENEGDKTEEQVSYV
T4 sequence (P34969 whole entry): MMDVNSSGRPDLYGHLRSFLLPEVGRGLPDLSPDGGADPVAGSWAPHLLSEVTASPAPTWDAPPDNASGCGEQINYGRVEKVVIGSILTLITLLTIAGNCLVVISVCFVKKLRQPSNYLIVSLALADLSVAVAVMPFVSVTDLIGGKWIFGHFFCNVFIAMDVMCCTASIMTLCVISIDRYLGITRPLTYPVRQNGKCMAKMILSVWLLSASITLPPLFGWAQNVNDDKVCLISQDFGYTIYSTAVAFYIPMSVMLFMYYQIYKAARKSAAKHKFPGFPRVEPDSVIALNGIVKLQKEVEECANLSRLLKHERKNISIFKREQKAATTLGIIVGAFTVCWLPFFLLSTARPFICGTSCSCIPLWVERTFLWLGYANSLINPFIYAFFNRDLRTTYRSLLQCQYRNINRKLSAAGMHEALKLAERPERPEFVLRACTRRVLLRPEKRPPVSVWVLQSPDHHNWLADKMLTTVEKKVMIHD
5-hydroxytryptamine receptor 1E, sequence (P28566 whole entry): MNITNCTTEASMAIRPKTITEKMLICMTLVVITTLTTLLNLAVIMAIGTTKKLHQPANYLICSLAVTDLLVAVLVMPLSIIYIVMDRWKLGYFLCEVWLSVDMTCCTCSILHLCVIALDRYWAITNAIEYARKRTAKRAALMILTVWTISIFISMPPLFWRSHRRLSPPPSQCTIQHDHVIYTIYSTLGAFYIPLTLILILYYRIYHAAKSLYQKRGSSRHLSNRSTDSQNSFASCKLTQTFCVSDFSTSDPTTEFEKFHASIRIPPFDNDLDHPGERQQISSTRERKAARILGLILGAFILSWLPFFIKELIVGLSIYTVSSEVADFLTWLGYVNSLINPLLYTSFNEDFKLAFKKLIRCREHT
5-hydroxytryptamine receptor 2A, sequence (P28223 whole entry): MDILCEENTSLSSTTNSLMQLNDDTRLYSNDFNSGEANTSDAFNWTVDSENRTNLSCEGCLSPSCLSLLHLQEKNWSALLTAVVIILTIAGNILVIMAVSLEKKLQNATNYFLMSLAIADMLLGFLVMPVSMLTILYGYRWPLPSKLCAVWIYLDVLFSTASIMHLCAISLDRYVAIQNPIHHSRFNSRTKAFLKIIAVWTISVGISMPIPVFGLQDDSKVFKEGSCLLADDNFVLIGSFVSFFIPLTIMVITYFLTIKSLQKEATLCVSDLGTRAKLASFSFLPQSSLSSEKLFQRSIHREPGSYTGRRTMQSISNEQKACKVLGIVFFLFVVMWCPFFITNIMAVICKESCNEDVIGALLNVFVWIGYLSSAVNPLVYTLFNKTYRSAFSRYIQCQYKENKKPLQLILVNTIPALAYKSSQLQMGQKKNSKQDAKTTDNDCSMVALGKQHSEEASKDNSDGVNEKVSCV
5-hydroxytryptamine receptor 1D, sequence (P28221 whole entry): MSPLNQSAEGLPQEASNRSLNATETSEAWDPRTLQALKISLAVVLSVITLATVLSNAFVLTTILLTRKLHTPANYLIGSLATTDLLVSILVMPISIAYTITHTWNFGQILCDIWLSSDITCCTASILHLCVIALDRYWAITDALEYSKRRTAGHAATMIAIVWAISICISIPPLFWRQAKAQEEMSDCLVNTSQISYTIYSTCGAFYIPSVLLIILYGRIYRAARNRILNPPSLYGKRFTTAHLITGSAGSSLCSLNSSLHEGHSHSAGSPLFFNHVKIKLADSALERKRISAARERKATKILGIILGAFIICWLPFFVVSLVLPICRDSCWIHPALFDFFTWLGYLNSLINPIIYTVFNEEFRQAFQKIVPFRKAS
5-hydroxytryptamine receptor 1B, sequence (P28222 whole entry): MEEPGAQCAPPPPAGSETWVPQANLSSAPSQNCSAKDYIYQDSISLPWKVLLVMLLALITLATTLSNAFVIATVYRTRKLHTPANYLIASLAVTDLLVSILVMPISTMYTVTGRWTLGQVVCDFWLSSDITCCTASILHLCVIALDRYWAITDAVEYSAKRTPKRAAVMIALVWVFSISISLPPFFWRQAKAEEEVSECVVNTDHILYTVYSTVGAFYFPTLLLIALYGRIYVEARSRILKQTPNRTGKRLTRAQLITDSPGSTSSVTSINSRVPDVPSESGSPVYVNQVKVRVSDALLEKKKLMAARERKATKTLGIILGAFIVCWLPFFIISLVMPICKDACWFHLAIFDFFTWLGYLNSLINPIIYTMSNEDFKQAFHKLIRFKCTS
5-hydroxytryptamine receptor 5A, sequence (P47898 whole entry): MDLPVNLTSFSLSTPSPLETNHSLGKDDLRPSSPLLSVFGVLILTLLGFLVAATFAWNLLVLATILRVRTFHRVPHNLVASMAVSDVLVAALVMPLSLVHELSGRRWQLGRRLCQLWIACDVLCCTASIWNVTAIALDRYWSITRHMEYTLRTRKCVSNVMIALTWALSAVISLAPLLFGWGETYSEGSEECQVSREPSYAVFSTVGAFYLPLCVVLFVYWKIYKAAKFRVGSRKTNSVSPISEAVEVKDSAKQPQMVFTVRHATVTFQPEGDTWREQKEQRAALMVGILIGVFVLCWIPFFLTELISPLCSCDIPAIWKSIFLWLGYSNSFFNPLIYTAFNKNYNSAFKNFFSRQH

The Ki is a dissociation constant, usually derived from enzyme kinetics or from competition with a known ligand. A low value points to tighter binding. As a reminder, the Emax is the greatest response seen or fitted, relative to the assay's reference. As for `Clc1ccc(-c2n[nH]c3c2CCNCC3)cc1`, the Ki in experiment [1] was over 10 µM; in [2], over 10 µM; in experiment [3], 2.11 µM; in experiment [4], 1.37 µM; in [5], 0.187 µM; in experiment [6], 0.1 µM. The figures for the Ki in experiment [7], in [8] and in experiment [9] were 0.799 µM, over 10 µM and over 10 µM, respectively. In experiment [10], the Ratio Ki was found to be 8.3. Also, in [11], the result was Active. Besides, the Emax in experiment [12] was found to be 62.8%.
On to `Cc1ccc(-c2noc3c2CCNCC3)cc1`, for which the Ki in experiment [1] is over 10 µM; in experiment [2], over 10 µM; in [3] it was 0.147 µM; in experiment [4], 1.79 µM; in experiment [5], 0.138 µM; in [6], 0.15 µM. Moreover, the figures for the inhibitory constant (Ki) in experiment [7], in experiment [8] and in [9] were 0.02 µM, 0.42 µM and 1.14 µM, respectively. Moreover, the Ratio Ki in [10] amounted to 30.8. Besides, the result in [11] was Active. Also, the maximal effect (Emax) in experiment [12] amounted to 40.3%.
Regarding `Fc1ccc(-c2n[nH]c3c2CCNCC3)cc1`, the inhibitory constant (Ki) in [1] is 1.87 µM; in [2], over 10 µM; in experiment [3], 0.636 µM; in [4], 0.793 µM; in experiment [5], 0.175 µM; in experiment [6] it was 0.097 µM. The values for the inhibition constant Ki in [7], in experiment [8] and in experiment [9] were 0.2 µM, over 10 µM and over 10 µM, respectively. The Ratio Ki in [10] came out at 4. Moreover, the outcome in experiment [11] was Active. The Emax in experiment [12] came to 53.9%.

These data come from ChEMBL document CHEMBL4196105, “Discovery of β-Arrestin Biased Ligands of 5-HT7R” (J Med Chem, 2018).
